A selection: hits, their analogues and other compounds. The true share with any hit is near 1.9%.
NadD block: inhibitors of S. aureus NadD, primary screen, biochemical, colorimetric, uHTS. Nicotinate-nucleotide adenylyltransferase NadD (Staphylococcus aureus N315). purified NadD enzyme, colorimetric absorbance read-out. inhibition, % at 20 µM. hit rate 0.78% among 360,000. AID 602399, 2012; in the data active = inhibition above about 26%
Pemphigus Ab inh: inhibitors of pemphigus antibody binding to DSG3, primary screen, biochemical, bead-based, flow cytometry, scFv-GFP; DSG3-coupled beads, scFv-anti-DSG3-GFP binding; stronger effect = lower value; binding (percent of control), % at 10 µM; hit rate 0.48% among 310,000;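 active = binding more than 3 SD below its plate's average and above zero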
Target sequence (P32926 whole entry, looked up): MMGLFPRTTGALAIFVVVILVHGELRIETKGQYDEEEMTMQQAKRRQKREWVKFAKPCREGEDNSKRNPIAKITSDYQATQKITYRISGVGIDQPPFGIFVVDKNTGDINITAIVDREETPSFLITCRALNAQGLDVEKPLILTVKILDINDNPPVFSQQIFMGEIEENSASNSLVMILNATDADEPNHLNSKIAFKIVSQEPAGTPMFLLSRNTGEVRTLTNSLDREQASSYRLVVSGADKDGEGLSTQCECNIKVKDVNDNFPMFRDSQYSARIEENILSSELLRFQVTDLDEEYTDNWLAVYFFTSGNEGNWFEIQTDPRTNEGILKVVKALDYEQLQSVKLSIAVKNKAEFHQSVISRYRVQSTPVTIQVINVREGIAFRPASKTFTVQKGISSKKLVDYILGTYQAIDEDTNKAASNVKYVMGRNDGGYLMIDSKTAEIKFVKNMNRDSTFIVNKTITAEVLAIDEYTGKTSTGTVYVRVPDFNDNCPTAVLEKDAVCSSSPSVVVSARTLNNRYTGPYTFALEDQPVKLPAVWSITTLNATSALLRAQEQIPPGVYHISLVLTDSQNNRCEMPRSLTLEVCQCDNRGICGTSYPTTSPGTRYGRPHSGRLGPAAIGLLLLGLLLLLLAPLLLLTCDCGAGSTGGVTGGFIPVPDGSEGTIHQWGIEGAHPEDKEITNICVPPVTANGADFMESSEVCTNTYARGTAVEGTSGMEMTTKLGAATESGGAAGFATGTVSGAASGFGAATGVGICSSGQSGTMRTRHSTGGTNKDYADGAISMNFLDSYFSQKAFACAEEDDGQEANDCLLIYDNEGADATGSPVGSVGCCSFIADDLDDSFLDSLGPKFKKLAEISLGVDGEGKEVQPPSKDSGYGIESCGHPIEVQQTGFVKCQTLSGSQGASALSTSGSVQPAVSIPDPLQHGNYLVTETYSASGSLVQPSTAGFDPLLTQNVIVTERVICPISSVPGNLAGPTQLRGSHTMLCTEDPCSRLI
core dimer inh: inhibitors of HCV core protein dimerization, primary screen, biochemical, TR-FRET, high-throughput | TR-FRET GST/Flag-core106 dimerization, 1536-well | inhibition, % at 5 µM | hit rate 0.33% among 300,000 | AID 1899, 2009;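 active = inhibition above the mean of all tested compounds plus 3 SD, set per screening campaign, cut at about 45% in these data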
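Test system: GST/Flag-tagged HCV core106 proteins; Medium: KF-containing HEPES buffer, pH 7.45, DTT, CHAPS, BSA; Times: compound-protein-antibody incubation 4 h at 22.5 °C; Detection: TR-FRET 671 and 617 nm emission; Benchmarks: wells lacking GST-core106 and wells with excess unlabelled core106.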
Rce1 inh: yeast Rce1p protease inhibitors, primary screen, biochemical, fluorescence, cell-free homogeneous; CAAX prenyl protease 2 (Saccharomyces cerevisiae (strain ATCC 204508 / S288c)), Q03530; yeast membranes, quenched prenylated peptide cleavage fluorescence; calls only; hit rate 0.27% among 290,000;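 active = fall in fluorescence gain of 50% or more versus controls, with final raw signal at or below 3038400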;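 also: plate controls were neutral control wells for no effect and wells lacking membranes for full effect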
TbMetRS inhib: T. brucei MetRS inhibitors, primary screen, biochemical, luminescence; inhibition, % at 11.9 µM; hit rate 0.4% among 360,000; purified T. brucei MetRS, ATP depletion, Kinase-Glo luminescence; methionyl-tRNA synthetase (Trypanosoma brucei brucei); AID 624268, 2012;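 active = inhibition above a per-plate cutoff of the control wells' mean inhibition plus 3 SD, cut at about 5.5% in these data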;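 also: 0% = DMSO wells median and 100% = median of wells with control inhibitor compound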
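Measured by: Kinase-Glo luciferase luminescence reporting remaining unconsumed ATP. Material: purified T. brucei MetRS enzyme. Doses: 11.9 µM compound single dose, 0.9% DMSO. Medium: HEPES buffer containing pyrophosphatase, BSA, spermine, DTT. Times: 15 min preincubation, 2 h reaction, all 25 °C. Reagent: methionine, ATP and bulk E. coli tRNA.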
* = called active by the depositor; i = inactive; · = not tested or not shown; + = active, no number.

SMILES | NadD block | Pemphigus Ab inh | core dimer inh | Rce1 inh | TbMetRS inhib
O=C(N/N=C/c1ccncc1)c1cc2ccccc2o1 | -2.5 | 103.8 | 2.1 | i | -0.5
C[C@@H]1CN([C@H](C)CO)C(=O)CCCn2nncc2CO[C@H]1CN(C)Cc1ccc(O)cc1 | 1.9 | 31.1* | · | · | -0.8
O=C1C2C3C=CC(CNS(=O)(=O)c4ccccc4[N+](=O)[O-])(O3)C2C(=O)N1c1ccccc1 (configuration not stated) | -3.6 | 85.9 | -15.7 | i | -0.2
COc1ccc(-c2nc(SC(C)C(=O)c3c(N)n(C)c(=O)n(C)c3=O)n[nH]2)cc1 (configuration not stated) | -2.0 | 101.0 | · | · | -0.2
CCN(Cc1ccccc1)S(=O)(=O)c1ccc(C(=O)N(CCCN(C)C)c2nc3cc(C)cc(C)c3s2)cc1 | 2.9 | 117.6 | -10.2 | + | -0.4
COc1ccc(OC)c(C(c2nnnn2C2CCCC2)N2CCN(c3ccc(F)cc3)CC2)c1 (configuration not stated) | 2.4 | 103.7 | 10.5 | i | -0.7
CCOC(=O)c1c(NC(=O)C2C3C=CC(C3)C2C(=O)O)sc2c1CCCC2 (configuration not stated) | 8.3 | 36.6* | 8.3 | i | -0.2
Fc1ccc2[nH]c3c(N4CCN(c5ccccc5)CC4)ncnc3c2c1 | 7.4 | 107.9 | 0.7 | i | 2.7
COc1cc(OC)cc(N(C(=O)C2COc3ccccc3O2)C(C(=O)NC2CCCCC2)c2ccc(O)cc2)c1 (configuration not stated) | 5.4 | 76.0* | 14.9 | i | -1.2
COc1cc(/C=C/C(=O)OCC(=O)Nc2cc(C)on2)ccc1OCC#N | 1.8 | 95.8 | · | · | -0.3
CC[n+]1c(C)sc2c(C)cc(C)cc21 | 2.5 | 74.4 | 2.1 | i | -0.1
CCOc1ccc(Cn2nnc(C(=O)Nc3cc(C)cc(C)c3)c2N)cc1 | -3.1 | 72.0* | -0.2 | i | -1.8
COc1cc(C(=O)N(Cc2ccc(F)cc2)C2CCS(=O)(=O)C2)cc(OC)c1OC (configuration not stated) | -1.9 | 98.6 | -0.5 | i | -1.2
Cc1cc(NS(=O)(=O)c2ccccc2)cc(Cl)c1O | 0.0 | · | -13.1 | · | -1.3
COc1ccc(C(=O)Nn2c(C)nc3ccccc3c2=O)cc1Br | -7.6 | 72.4* | -1.0 | i | -0.6
COc1ccc(/C=C(/NC(=O)c2ccc(OC)cc2)C(=O)NCCc2c[nH]c3ccccc23)cc1 | 1.7 | 94.7 | 22.2 | i | -0.1
Cc1cc(/C=C2\SC(=S)NC2=O)c(C)n1C | 35.0* | 98.4 | -0.3 | i | 0.7
CC(C)C[C@H]1CN([C@@H](CC(C)C)CN2CCC[C@H]2CN2C(=O)C(=O)NC[C@@H]2Cc2ccc(O)cc2)C(=O)C(=O)N1CC1CCCCC1 | 19.8 | · | · | · | -0.1
COc1ccc(C(C)(C)C)cc1NC(=O)c1ccccc1-n1cnnn1 | 7.7 | 101.5 | · | · | -0.1
CCc1cc2cc3c(cc2nc1SCC(=O)Nc1cc(C)on1)OCO3 | -3.4 | 87.5* | 110.5* | i | 0.2
C=CCn1cccc(C(=O)Nc2ccc(N(C)C)cc2)c1=O | -2.4 | 98.7 | -18.1 | i | 0.5
CCSc1nnc(NC(=O)C2Cc3ccccc3CN2C(=O)c2ccco2)s1 (configuration not stated) | 21.7 | 96.2 | 85.3* | i | -0.6
CCCCNC(=S)N=Nc1c(O)n(Cc2ccccc2)c2ccccc12 | 0.4 | 97.1 | 8.5 | + | -0.3
O=C(NC(=O)N1CCCCCC1)c1ccccc1 | -6.4 | 97.3 | -9.9 | i | 0.1
Cc1ccc(-c2cc(C(=O)Nc3c(C)n(C)n(-c4ccccc4)c3=O)[nH]n2)c(O)c1 | 0.5 | -20.7* | 2.8 | i | -1.0
SMILES | NadD block | Pemphigus Ab inh | core dimer inh | Rce1 inh | TbMetRS inhib
N#Cc1cc(C(=O)c2cc(F)ccc2O)cn(-c2nccs2)c1=O | 12.7 | 120.5 | 48.0* | i | -0.3
CC(c1ccccc1)n1c(CCCO)nc2ccccc21 (configuration not stated) | -4.8 | 93.0 | · | i | 0.3
COc1cc2cnncc2cc1OC | 3.6 | · | 5.4 | i | 0.0
CC(C)C(NC(=O)C12CC3CC(CC(C3)C1)C2)C(=O)N/N=C/C1=C(N2CCOCC2)C(=C\c2ccc([N+](=O)[O-])cc2)/CC1 (configuration not stated) | 31.7* | 102.3 | 18.9 | i | 0.3
COc1cc(-c2nc(C(=O)NCC3CCCO3)cc3c2[nH]c2ccccc23)cc(OC)c1OC (configuration not stated) | 0.7 | 95.0 | 0.9 | i | -1.1
CCCn1c(SC(C)C(=O)NC2CCCC(C)C2C)n[nH]c1=O (configuration not stated) | -1.4 | 78.8* | · | · | -0.5
Fc1cccc(Cl)c1Cn1nnc(-c2ccc3c(c2)OCO3)n1 | -9.9 | 110.1 | 10.2 | i | -0.3
CC(=O)NC(c1ccccc1)c1cc(Cl)c2cccnc2c1O (configuration not stated) | 1.3 | 102.9 | -3.3 | i | -0.4
N#Cc1sc2nc(-c3cccs3)cc(-c3ccc(Cl)cc3)c2c1N | 0.0 | 83.0 | 3.4 | i | -0.8
O=c1oc(-c2ccccc2)nc2sc3c(c12)CCC3 | -3.7 | 86.6 | 58.6* | i | 0.0
O=c1c2cc([N+](=O)[O-])ccc2sn1-c1ccccc1 | 7.4 | 65.7* | · | · | -1.3
NC(=NC(=O)c1ccc(Cl)cc1)N1N=CCC1c1ccccc1 (configuration not stated) | 1.2 | -11.4* | 1.3 | i | -2.1
O=C(c1cccc(-n2cccc2)c1)N1CCN(S(=O)(=O)c2ccccc2)CC1 | 5.0 | 83.5 | 65.2* | i | -0.1
N#Cc1c2n(c3c(=O)n(CC(=O)c4ccc(Br)cc4)cnc13)CCCC2 | 6.9 | 112.6 | 23.1 | i | -1.2
CSC[C@H](NC(=O)COc1cc2c(c3oc(=O)cc(C)c13)CCC(C)(C)O2)C(=O)O | -3.2 | 89.1 | -4.2 | + | 0.1
COC(=O)c1ccc2nc(-c3ccc(Cl)cc3)c(Cc3ccccc3OC)n2c1 | 9.7 | · | · | · | 0.3
CC(Sc1n[nH]c(=O)n1Cc1ccccc1)C(=O)NC1CCCCC1C (configuration not stated) | -3.0 | 99.6 | 4.0 | i | -0.5
CCOC(=O)C1=C(O)/C(=C/c2ccc(-c3ccccc3C(=O)O)o2)SC1=Nc1ccc(C)cc1 | 21.1 | 70.9* | · | · | -1.3
